Assay results from different studies.
Lines come from different studies, so protocols differ.
Target: Ephrin type-A receptor 2 (EPHA2, Homo sapiens, UniProt P29317)

| SMILES | effect on | method | tested at | remaining binding [%] |
| --- | --- | --- | --- | --- |
| CCOCCn1cc(C(=O)Nc2ccc(-n3nc(-c4cccnc4)cc3C(F)(F)F)cn2)ccc1=O | cell-free assay | competition with immobilised ligand | 1 µM | 93 |
| CCN1CCN(Cc2ccc(C(=O)Nc3ccc(C)c(Oc4ccc5c(c4)CC(=O)N5)c3)cc2C(F)(F)F)CC1 | binding | competition with immobilised ligand | 1 µM | 73 |
| N[C@@H]1CCN(c2nccc(-c3cnn4ncccc34)n2)C1 | binding | – | 1 µM | 100 |
| CS(=O)(=O)c1cc(C2(NC(=O)c3cncc4c3cnn4-c3ccc(F)cc3)CC2)ccn1 | cell-free assay | competition with immobilised ligand | 1 µM | 100 |
| CN(C)c1nccc(-c2cnc3ncccn23)n1 | binding | – | 1 µM | 100 |
| CC(C)(C)c1ccc(-c2nc(CBr)nn2-c2cccc(O)c2)cc1 | cell-free assay | competition with immobilised ligand | 10 µM | 89 |
| CC1CCCN1c1nccc(-c2cnn3ncccc23)n1 (centres unmarked) | binding | – | 1 µM | 99 |
| NS(=O)(=O)c1cc(NC(=O)Cc2ccccc2)ccc1Oc1cccc(Cl)c1 | cell-free assay | competition with immobilised ligand | 1 µM | 91 |
| COc1ccnn2ncc(-c3ccnc(N(C)C)n3)c12 | binding | – | 1 µM | 100 |
| COc1cnc(Nc2cccc(S(N)(=O)=O)c2)nc1N1CCN(c2ccccc2)CC1 | binding | competition with immobilised ligand | 1 µM | 100 |
| O=C(c1ccc(Nc2ncc(Cl)c(-c3cc4ccccc4s3)n2)cc1)N1CCC(N2CCCC2)CC1 | binding | competition with immobilised ligand | 1 µM | 60 |
| COc1ncc2cc3ccccc3nc2c1C#N | cell-free assay | competition with immobilised ligand | 5 µM | 96 |
| O=C(NCCCN1CCOCC1)c1ccc(Nc2nccc(-c3cc4ccccc4s3)n2)cc1 | binding | competition with immobilised ligand | 1 µM | 72 |
| C[C@@H]1CN(c2ccc3ncc(-c4ccc5[nH]nc(C6CC6)c5c4)n3n2)C[C@H](C)O1 | binding | competition with immobilised ligand | 50 nM | 86 |
| CN(C)c1ncc(F)c(-c2cnn3ncccc23)n1 | binding | – | 1 µM | 80 |
| O=C(c1ccc(Nc2ncc(Cl)c(-c3ccc(Cl)s3)n2)cc1)N1CCC(N2CCCC2)CC1 | binding | competition with immobilised ligand | 1 µM | 100 |
| C[C@@H]1CN(c2cc(-c3n[nH]c4ccc(OC5(C)CC5)cc34)ncn2)C[C@H](C)O1 | cell-free assay | competition with immobilised ligand | 0.1 µM | 72 |
| FC(F)(F)Oc1cccc(-c2cnc3ccc(-c4ccncc4)nn23)c1 | cell-free assay | competition with immobilised ligand | 5 µM | 80 |
| Cc1noc([C@H]2C[C@@H](c3ccc(C(F)(F)F)cc3)CN(C(=O)N3CCS(=O)(=O)C3)C2)n1 | cell-free assay | competition with immobilised ligand | 1 µM | 100 |
| C[C@@H]1CCN(c2nccc(-c3cnn4ncccc34)n2)C1 | binding | – | 1 µM | 93 |
| O=C(NCc1ncc(C(F)(F)F)cc1Cl)c1ccc2c(c1)C1(CCS(=O)(=O)CC1)[C@@H](C1CC1)N2S(=O)(=O)c1ccc(F)cc1 | cell-free assay | competition with immobilised ligand | 1 µM | 84 |
| N#Cc1ccccc1CSc1nnc2c(n1)[nH]c1ccccc12 | binding | competition with immobilised ligand | 10 µM | 87 |
| CCC(=N\O)/C(C)=C/c1ccc(F)cc1 | cell-free assay | competition with immobilised ligand | 1 µM | 84 |
| CN(CCCC(F)(F)F)c1nccc(-c2cnn3ncccc23)n1 | binding | – | 1 µM | 82 |
| Cn1nc(C(=O)NCc2ccc(C(=O)O)cc2)cc1-c1ccc2[nH]ccc2c1 | cell-free assay | competition with immobilised ligand | 0.1 µM | 95 |
| O=C(Nc1c[nH]nc1C(=O)NC1CCNCC1)c1cc(F)cc(F)c1 | binding | competition with immobilised ligand | 1 µM | 100 |
